Data published in ChEMBL document CHEMBL1123281, “Synthesis and rat lens aldose reductase inhibitory activity of some benzopyran-2-ones” (J Med Chem, 1986).

These compounds were tested against T1, Aldo-keto reductase family 1 member B1 (Rattus norvegicus, UniProt P07943) (assay: Compound was tested for inhibitory concentration against rat lens aldose reductase (noncompetitive inhibition type)).
Summary of the method: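 Crude supernatant from 50 rat lenses homogenized in distilled water, centrifuged 10 000 rpm, 10 min, 0–5 °C. Read-out was NADPH decrease at 340 nm over 5 min in 0.1 M phosphate pH 6.2, 0.104 mM NADPH, 10 mM DL-glyceraldehyde. IC50 came from least-squares log dose–response fits, using ≥4 concentrations ×4 replicates. Inhibition type was read from double-reciprocal plots with 0.0625–1.0 mM substrate.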

| IC50 | SMILES |
| --- | --- |
| 0.15 µM | O=C(O)Cc1cc(=O)oc2cc(O)ccc12 |
| 61 µM | CC(=O)Oc1ccc2c(CC(=O)O)cc(=O)oc2c1 |
| 2.1 µM | COc1ccc2c(CCC(=O)O)cc(=O)oc2c1 |
| 62 µM | Cc1cc(=O)oc2cc(O)ccc12 [HYMECROMONE] |
| 17 µM | Cc1cc(=O)oc2cc(O)cc(O)c12 [5,7-DIHYDROXY-4-METHYLCOUMARIN] |
| 0.26 µM | O=C(O)Cc1cc(=O)oc2cc(O)cc(O)c12 |
| 32 µM | O=C(O)Cc1cccc2ccccc12 |
| 0.37 µM | COc1ccc2c(CC(=O)O)cc(=O)oc2c1 |

Each compound was assayed against T1, Aldo-keto reductase family 1 member B1 (assay: Compound was tested for inhibitory concentration against rat lens aldose reductase (uncompetitive inhibition type)).

| IC50 | SMILES |
| --- | --- |
| 4.4 µM | COc1ccc2c(/C=C/C(=O)O)cc(=O)oc2c1 |
| 10 µM | NC(=O)Cc1cc(=O)oc2cc(O)ccc12 |
| 0.14 µM | O=C(O)Cc1cc(=O)oc2c1ccc1ccccc12 |
| 38 µM | COC(=O)Cc1cc(=O)oc2cc(O)ccc12 |
| 10 µM | Cc1cc(=O)oc2c(O)c(O)ccc12 [4-METHYLDAPHNETIN] |
| 0.6 µM | O=C(O)Cc1cc(=O)oc2ccccc12 |
| 0.02 µM | O=C(O)Cc1cc(=O)oc2ccc3ccccc3c12 |
| 0.24 µM | CCc1ccc2c(CC(=O)O)cc(=O)oc2c1 |
| 11 µM | COc1ccc2c(C(=O)O)cc(=O)oc2c1 |
| 0.56 µM | O=C(O)Cc1cc(=O)oc2cc(Cl)ccc12 |

The compounds below were run against Aldo-keto reductase family 1 member B1 (Rattus norvegicus) (UniProt P07943) (assay: Compound was tested for percent inhibition at 10 e-4 M against rat lens aldose reductase).
Summary of the method: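 Single-concentration screen at 100 μM against crude rat lens supernatant. The reaction mix was 0.1 M phosphate pH 6.2, 0.104 mM NADPH and 10 mM DL-glyceraldehyde, started with substrate. NADPH loss was followed at 340 nm for 5 min, with inhibitor included in the blanks. Percent inhibition compares the rate with a substrate-only control. Final Me2SO was ≤1%.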

| inhibition | SMILES |
| --- | --- |
| 19% | Cc1cc(=O)oc2ccccc12 |
| 13% | CC(=O)Oc1ccc2c(C)cc(=O)oc2c1 |
| 21% | COc1ccc2c(C)cc(=O)oc2c1 |
| 10% | Cc1cc(=O)oc2cc(Cl)ccc12 |
| 22% | Cc1cc(=O)oc2ccc(O)cc12 |
| 16% | CCc1ccc2c(C)cc(=O)oc2c1 |
